For one molecule, IC50 and inhibition results are on record in ChEMBL document CHEMBL4196162, “Target-Directed Self-Assembly of Homodimeric Drugs Against β-Tryptase” (ACS Med Chem Lett, 2018).

SMILES strings stand for the structures. Activity calls are given as the source filed them. The rule behind the calls is not given here.

Assay [1] is described as follows: Inhibition of recombinant human lung beta-tryptase using N-tert-butoxycarbonyl-Gln-Ala-Arg-AMC as substrate incubated for 3 hrs followed by substrate addition measured every 30 secs for 15 mins in presence of 1 nM of tryptase. An outline of the steps: (§1)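 Purified tryptase tested at several enzyme concentrations. IC50 from nonlinear regression with no Hill slope constraint.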

The nature of assay [2]: Inhibition of beta-tryptase in human HMC1 cells assessed as decrease in A23187-induced degranulation in cell lysates incubated for 2 hrs followed by A23187 addition measured after 1 hr. The format is cell-based. In a few lines: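 HMC1 human mast cell lysates tested for tryptase activity in the presence of inhibitor. IC50 and SEM from nonlinear regression with unconstrained Hill slope.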

Assay [3] can be described thus: Inhibition of beta-tryptase in human HMC1 cells assessed as decrease in A23187-induced degranulation in supernatant incubated for 2 hrs followed by A23187 addition measured after 1 hr. Format: cell-based. In a few lines:
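Cultured HMC1 human mast cells exposed to inhibitor (10 nM to 100 μM) for 2 h, then degranulated with 1 μM A23187 in PBS. After 1 h, supernatant tested for tryptase activity. IC50 and SEM from nonlinear regression with unconstrained Hill slope.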

The species entered for assay [4] is Homo sapiens. The experiment in a line: Reversal inhibition of recombinant human lung beta-tryptase assessed as recovery of enzymatic activity at 10 uM using N-tert-butoxycarbonyl-Gln-Ala-Arg-AMC as substrate measured over 216 hrs.
Assay [5] is described as follows: Inhibition of recombinant human lung beta-tryptase using N-tert-butoxycarbonyl-Gln-Ala-Arg-AMC as substrate incubated for 3 hrs followed by substrate addition measured every 30 secs for 15 mins in presence of 100 pM of tryptase. An outline of the steps:
as §1

A short description of assay [6]: Inhibition of recombinant human lung beta-tryptase using N-tert-butoxycarbonyl-Gln-Ala-Arg-AMC as substrate incubated for 3 hrs followed by substrate addition measured every 30 secs for 15 mins in presence of 10 pM of tryptase. An outline of the steps:
as §1

Turning to `NCc1cccc(C2CCN(C(=O)c3cccc(NC(=O)C(O)C4(O)CCC4)c3)CC2)c1` (stereo unspecified), the IC50 in assay [1] was 8.1 µM; in assay [2], 21.8 µM; in assay [3], 137 µM; in assay [5], 170 nM; in assay [6] it was 640 nM. The inhibition entry in assay [4] is “Active”.

What is called IC50 is the point on the concentration scale where inhibition reaches its midpoint.
